{"source": "ChEMBL document CHEMBL3526127", "about": "“Absorption, elimination, and metabolism of CS-1036, a novel α-amylase inhibitor in rats and monkeys, and the relationship between gastrointestinal distribution and suppression of glucose absorption” (Drug Metab Dispos, 2013)", "key": {"[1]": {"assay": "Drug metabolism in anaerobic culture broth of F344 rat cecal content assessed as N-acetyl [14C]CS-1036 formation at 63.5 uCi/ml after 24 hrs at 35 degC by LC-MS/MS method", "type": "ADME"}, "[2]": {"assay": "Drug level in anaerobic culture broth of F344 rat cecal content treated with [14C]CS-1036 at 63.5 uCi/ml after 24 hrs at 35 degC by LC-MS/MS method", "type": "ADME", "conditions": "in vitro"}, "[3]": {"assay": "Drug distribution in cecum of F344 rat treated with [14C]CS-1036 at 1 mg/kg, po administered as single dose after 6 to 8 hrs by scintillation counting method", "type": "ADME, organism-based, Caecum", "parameters": "dose 1 mg/kg, route oral", "conditions": "in vivo"}, "[4]": {"assay": "Drug excretion in feces of cynomolgus monkey treated with [14C]CS-1036 at 3 mg/kg, po administered as single dose after 48 hrs by scintillation counting method", "conditions": "in vivo"}, "[5]": {"assay": "Drug level in anaerobic culture broth of monkey feces derived anaerobic culture broth treated with [14C]CS-1036 at 63.5 uCi/ml after 24 hrs at 35 degC by LC-MS/MS method", "conditions": "cynomolgus monkey, in vivo"}, "[6]": {"assay": "Drug level in anaerobic culture broth of human feces derived anaerobic culture broth treated with [14C]CS-1036 at 63.5 uCi/ml after 24 hrs at 35 degC by LC-MS/MS method", "type": "ADME, tissue-based"}, "Intestine": {"tested_on": "Intestine", "assay": "Drug distribution in intestine of F344 rat treated with [14C]CS-1036 at 1 mg/kg, po administered as single dose after 2 to 8 hrs by scintillation counting method", "type": "ADME, organism-based", "parameters": "dose 1 mg/kg, route oral", "conditions": "in vivo"}, "Stomach": {"tested_on": "Stomach", "assay": "Drug distribution in stomach of F344 rat treated with [14C]CS-1036 at 1 mg/kg, po administered as single dose after 2 to 8 hrs by scintillation counting method", "type": "ADME, organism-based", "parameters": "dose 1 mg/kg, route oral", "conditions": "in vivo"}, "[7]": {"assay": "Drug level in feces of F344 rat treated with [14C]CS-1036 by LC-MS/MS method", "type": "ADME, tissue-based", "conditions": "in vivo"}, "Cynomolgus monkey [8]": {"tested_on": "Cynomolgus monkey", "assay": "Drug level in cynomolgus monkey treated with 3 mg/kg, po CS-1036 administered as single dose assessed as ratio of molar based AUClast by LC-MS/MS method relative to CS-1036", "type": "ADME, organism-based, Macaca fascicularis", "parameters": "dose 3 mg/kg, route oral", "conditions": "in vivo"}, "Cynomolgus monkey [9]": {"tested_on": "Cynomolgus monkey", "assay": "Drug level in cynomolgus monkey treated with 1 mg/kg, po CS-1036 administered as single dose assessed as ratio of molar based AUClast by LC-MS/MS method relative to CS-1036", "type": "ADME, organism-based, Macaca fascicularis", "parameters": "dose 1 mg/kg, route oral", "conditions": "in vivo"}, "[10]": {"assay": "Drug level in urine of po dosed monkey treated with [14C]CS-1036 by LC-MS/MS method", "conditions": "cynomolgus monkey, in vivo"}, "[11]": {"assay": "Drug level in urine of F344 rat treated with [14C]CS-1036 by LC-MS/MS method", "type": "ADME, tissue-based", "conditions": "in vivo"}, "[12]": {"assay": "Cmax in rat at 10 mg/kg, po", "type": "ADME, organism-based", "parameters": "dose 10 mg/kg, route oral", "conditions": "in vivo"}, "[13]": {"assay": "Drug excretion in urine of cynomolgus monkey treated with [14C]CS-1036 at 3 mg/kg, po administered as single dose after 48 hrs by scintillation counting method", "conditions": "in vivo"}, "Rattus norvegicus [14]": {"tested_on": "Rattus norvegicus", "assay": "Drug level in F344 rat treated with 3 mg/kg, iv CS-1036 administered as single dose assessed as ratio of molar based AUClast by LC-MS/MS method relative to CS-1036", "type": "ADME, organism-based", "parameters": "dose 3 mg/kg, route intravenous", "conditions": "in vivo"}, "[15]": {"assay": "Oral bioavailability in rat at 10 mg/kg", "type": "ADME, organism-based", "conditions": "in vivo"}, "[16]": {"assay": "Drug level in urine of po dosed F344 rat treated with [14C]CS-1036 by LC-MS/MS method", "type": "ADME, organism-based", "conditions": "in vivo"}, "Rattus norvegicus [17]": {"tested_on": "Rattus norvegicus", "assay": "Drug level in F344 rat treated with 10 mg/kg, iv CS-1036 administered as single dose assessed as ratio of molar based AUClast by LC-MS/MS method relative to CS-1036", "type": "ADME, organism-based", "parameters": "dose 10 mg/kg, route intravenous", "conditions": "in vivo"}, "[18]": {"assay": "Drug distribution in cecum of F344 rat treated with [14C]CS-1036 at 1 mg/kg, po administered as single dose by scintillation counting method", "type": "ADME, organism-based, Caecum", "parameters": "dose 1 mg/kg, route oral", "conditions": "in vivo, TDE = time-dependent effect", "procedure,_shortened": "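[14C]-labelled drug (1 mg/kg, 42.4 µCi/kg) was given orally to fasted F344 rats (148–168 g, n = 3). Contents of stomach, duodenum+jejunum, ileum and cecum were washed out with water at 0.5–8 h, homogenized, solubilized and counted by liquid scintillation. Results are % of dose, mean ± S.D.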"}, "Rattus norvegicus [19]": {"tested_on": "Rattus norvegicus", "assay": "Drug level in F344 rat treated with 1 mg/kg, po CS-1036 administered as single dose assessed as ratio of molar based AUClast by LC-MS/MS method relative to CS-1036", "type": "ADME, organism-based", "parameters": "dose 1 mg/kg, route oral", "conditions": "in vivo"}, "Rattus norvegicus [20]": {"tested_on": "Rattus norvegicus", "assay": "Drug level in F344 rat treated with 3 mg/kg, po CS-1036 administered as single dose assessed as ratio of molar based AUClast by LC-MS/MS method relative to CS-1036", "type": "ADME, organism-based", "parameters": "dose 3 mg/kg, route oral", "conditions": "in vivo"}, "Mus musculus": {"organism": "Mus musculus", "assay": "Inhibition of glycogen phosphorylase in ob/ob mouse", "type": "functional, organism-based"}, "[21]": {"assay": "Drug distribution in cecum of F344 rat treated with [14C]CS-1036 at 1 mg/kg, po administered as single dose after 8 hrs by scintillation counting method", "type": "ADME, organism-based, Caecum", "parameters": "dose 1 mg/kg, route oral", "conditions": "in vivo"}, "Rattus norvegicus [22]": {"tested_on": "Rattus norvegicus", "assay": "Drug level in F344 rat treated with 10 mg/kg, po CS-1036 administered as single dose assessed as ratio of molar based AUClast by LC-MS/MS method relative to CS-1036", "type": "ADME, organism-based", "parameters": "dose 10 mg/kg, route oral", "conditions": "in vivo"}, "Rattus norvegicus [23]": {"tested_on": "Rattus norvegicus", "assay": "Drug level in F344 rat treated with 0.3 mg/kg, po CS-1036 administered as single dose assessed as ratio of molar based AUClast by LC-MS/MS method relative to CS-1036", "type": "ADME, organism-based", "parameters": "dose 0.3 mg/kg, route oral", "conditions": "in vivo"}, "[24]": {"assay": "Drug excretion in urine of F344 rat treated with [14C]CS-1036 at 1 mg/kg, po administered as single dose after 24 hrs by scintillation counting method", "type": "ADME, organism-based", "parameters": "dose 1 mg/kg, route oral", "conditions": "in vivo"}, "Cynomolgus monkey [25]": {"tested_on": "Cynomolgus monkey", "assay": "Drug level in cynomolgus monkey treated with 10 mg/kg, po CS-1036 administered as single dose assessed as ratio of molar based AUClast by LC-MS/MS method relative to CS-1036", "type": "ADME, organism-based, Macaca fascicularis", "parameters": "dose 10 mg/kg, route oral", "conditions": "in vivo"}}, "data": [{"smiles": "CC(=O)N1C[C@@H](O)[C@H](O[C@H]2O[C@H](CO)[C@@H](O[C@@H]3O[C@H](C)[C@@H](O)[C@H](O)[C@H]3O)[C@H](O)[C@H]2O)[C@H]1CO", "values": [{"measurement": "Drug metabolism", "setting": "[1]", "value": "metabolite_detected"}, {"measurement": "Drug metabolism", "setting": "[2]", "value": "metabolite_detected"}]}, {"smiles": "CC(=O)N1C[C@@H](O)[C@H](O)[C@H]1CO", "values": [{"measurement": "Drug uptake", "setting": "[3]", "value": 1.7, "unit": "%"}, {"measurement": "Drug excretion", "setting": "[4]", "value": 17.8, "unit": "%"}, {"measurement": "Drug metabolism", "setting": "[5]", "value": "metabolite_detected"}, {"measurement": "Drug metabolism", "setting": "[6]", "value": "metabolite_detected"}, {"measurement": "Drug metabolism", "setting": "Intestine", "value": "metabolite_not_detected"}, {"measurement": "Drug metabolism", "setting": "[2]", "value": "metabolite_detected"}, {"measurement": "Drug metabolism", "setting": "Stomach", "value": "metabolite_not_detected"}, {"measurement": "Drug metabolism", "setting": "[7]", "value": "metabolite_detected"}]}, {"smiles": "OC[C@H]1NC[C@@H](O)[C@@H]1O", "values": [{"measurement": "Drug uptake", "setting": "Cynomolgus monkey [8]", "value": 83.5, "unit": "%"}, {"measurement": "Drug uptake", "setting": "Cynomolgus monkey [9]", "value": 60.8, "unit": "%"}, {"measurement": "Drug metabolism", "setting": "[10]", "value": "metabolite_detected"}, {"measurement": "Drug metabolism", "setting": "[11]", "value": "metabolite_detected"}, {"measurement": "Cmax", "setting": "[12]", "value": "< 300", "unit": "nM"}, {"measurement": "Drug excretion", "setting": "[13]", "value": 2.2, "unit": "%"}, {"measurement": "Drug uptake", "setting": "Rattus norvegicus [14]", "value": 0.00672, "unit": "%"}, {"measurement": "Drug excretion", "setting": "[4]", "value": 9.7, "unit": "%"}, {"measurement": "Drug metabolism", "setting": "[5]", "value": "metabolite_detected"}, {"measurement": "bioavailability", "setting": "[15]", "value": 89, "unit": "%"}, {"measurement": "Drug metabolism", "setting": "[6]", "value": "metabolite_detected"}, {"measurement": "Drug metabolism", "setting": "[16]", "value": "metabolite_detected"}, {"measurement": "Drug uptake", "setting": "Rattus norvegicus [17]", "value": 0.0172, "unit": "%"}, {"measurement": "Drug uptake", "setting": "[18]", "value": "tde"}, {"measurement": "Drug uptake", "setting": "Rattus norvegicus [19]", "value": 73.4, "unit": "%"}, {"measurement": "Drug uptake", "setting": "Rattus norvegicus [20]", "value": 49.9, "unit": "%"}, {"measurement": "Ki", "setting": "Mus musculus", "value": 392, "unit": "nM"}, {"measurement": "Drug uptake", "setting": "[21]", "value": 7.1, "unit": "%"}, {"measurement": "Drug uptake", "setting": "Rattus norvegicus [22]", "value": 32.2, "unit": "%"}, {"measurement": "Drug uptake", "setting": "Rattus norvegicus [23]", "value": 22.1, "unit": "%"}, {"measurement": "Drug excretion", "setting": "[24]", "value": 5.3, "unit": "%"}, {"measurement": "Drug uptake", "setting": "Intestine", "value": "< 1", "unit": "%"}, {"measurement": "Drug metabolism", "setting": "[2]", "value": "metabolite_detected"}, {"measurement": "Drug uptake", "setting": "Stomach", "value": "< 1", "unit": "%"}, {"measurement": "Drug metabolism", "setting": "[7]", "value": "metabolite_detected"}, {"measurement": "Drug uptake", "setting": "Cynomolgus monkey [25]", "value": 62.5, "unit": "%"}]}]}
